Published values collected from several papers.
Compare with care: the assays were run in different laboratories.
Target: Vascular endothelial growth factor receptor 3 (FLT4, Homo sapiens, UniProt P35916)

Compound | observed | method | concentration | remaining binding
O=C(NCCCN1CCOCC1)c1ccc(Nc2nccc(-c3cc4ccccc4s3)n2)cc1 | binding | competition with immobilised ligand | 1 µM | 50%
Cc1nc(N2CC[C@@H](O)C2)ncc1-c1cc(C(F)(F)F)cc2[nH]ncc12 | cell-free assay | competition with immobilised ligand | 1 µM | 100%
COc1ccnn2ncc(-c3ccnc(N(C)C)n3)c12 | binding |  | 1 µM | 100%
CCS(=O)(=O)c1cc2cc(C[C@](O)(CC(C)(C)c3ccc(F)cc3C(N)=O)C(F)(F)F)[nH]c2cn1 | cell-free assay | competition with immobilised ligand | 1 µM | 95%
c1cncc(-c2cccc(Nc3nccc(NC4CCCCC4)n3)c2)c1 | binding | competition with immobilised ligand | 10 µM | 18%
F[C@@H]1CCN(c2nccc(-c3cnn4ncccc34)n2)C1 | binding |  | 1 µM | 90%
O=C(NCC1CCOCC1)c1n[nH]cc1NC(=O)c1c(F)cccc1F | binding | competition with immobilised ligand | 1 µM | 95%
COc1ncc2cc3ccccc3nc2c1C#N | cell-free assay | competition with immobilised ligand | 5 µM | 96%
CNCc1ccccc1-c1csc([C@H](C)Nc2nc(C)nc3cc(OC)c(OC)cc23)c1 | cell-free assay | competition with immobilised ligand | 1 µM | 100%
FC(F)(F)Oc1cccc(-c2cnc3ccc(-c4ccncc4)nn23)c1 | cell-free assay | competition with immobilised ligand | 5 µM | 84%
O=C(c1ccc(Nc2nccc(-c3cc4ccccc4s3)n2)cc1)N1CCC(N2CCCC2)CC1 | binding | competition with immobilised ligand | 1 µM | 30%
C=CC(=O)Nc1cccc(CN2C(=O)N(c3c(Cl)c(OC)cc(OC)c3Cl)Cc3cnc(NCCCCN(CC)CC)nc32)c1 | cell-free assay | competition with immobilised ligand | 10 µM | 0.2%
CN(C)c1nccc(-c2cnc3ncccn23)n1 | binding |  | 1 µM | 88%
CC(=O)c1c(NS(C)(=O)=O)c2cc(-c3ccc(Cl)cc3)c(-c3ccc(Cl)cc3Cl)nc2n(C)c1=O | cell-free assay | competition with immobilised ligand | 1 µM | 100%
Cc1cnc(Nc2ccc(C(=O)N3CCC(N4CCCC4)CC3)cc2)nc1-c1cc2ccccc2s1 | binding | competition with immobilised ligand | 1 µM | 0.4%
Nc1ncc2c(n1)-c1c([nH]c3ccc(C#CC4CC4)cc13)CCCC2 | binding | competition with immobilised ligand | 1 µM | 100%
CN(C)c1nccc(-c2cnn3ncccc23)n1 | binding |  | 1 µM | 100%
CCCOc1ccc([C@@H]2[C@@H](C(=O)O)[C@H](c3ccc4c(c3)OCO4)CN2CC(=O)Nc2c(CC)cccc2CC)cc1 | cell-free assay | competition with immobilised ligand | 1 µM | 100%
N[C@H]1CCN(c2nccc(-c3cnn4ncccc34)n2)C1 | binding |  | 1 µM | 92%
Nc1c(C(=O)NCc2ccc(C(=O)NCCCC3CCCCC3)cc2)cnn1-c1ccccc1 | cell-free assay | competition with immobilised ligand | 0.1 µM | 100%
C[C@H]1CCN(c2nccc(-c3cnn4ncccc34)n2)C1 | binding |  | 1 µM | 100%
COc1cnc(Nc2cccc(S(N)(=O)=O)c2)nc1N1CCN(c2ccccc2)CC1 | binding | competition with immobilised ligand | 1 µM | 85%
